Assay results as given in ChEMBL document CHEMBL4043298, “Discovery of a Potent (4 R,5 S)-4-Fluoro-5-methylproline Sulfonamide Transient Receptor Potential Ankyrin 1 Antagonist and Its Methylene Phosphate Prodrug Guided by Molecular Modeling” (J Med Chem, 2018).
Converted amounts (≈) assume the structure as drawn.

Experiments:
[1] = Clearance in rat liver microsomes; assay type: ADME, microsome
Method in brief: (§1)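 Hepatic clearance predicted from human or rat liver microsome incubations.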

[2] = Lipophilicity, log D of the compound at pH 7.4; settings: buffer
[3] = Clearance in human liver microsomes; assay type: ADME, microsome; method in brief: as §1
[4] = target: Transient receptor potential cation channel subfamily A member 1 (Homo sapiens, UniProt O75762); experiment: Inhibition of human TRPA1 expressed in HEK293 cells assessed as inhibition of cinnamaldehyde-induced Ca2+ influx preincubated for 20 mins followed by cinnamaldehyde induction by FLIPR assay; assay type: cell-based
[5] = Kinetic solubility of the compound; assay type: physicochemical; settings: read-out: Kinetic_solubility
[6] = target: Transient receptor potential cation channel subfamily A member 1 (Rattus norvegicus, UniProt Q6RI86); experiment: Inhibition of rat TRPA1 expressed in HEK293 cells assessed as inhibition of cinnamaldehyde-induced Ca2+ influx preincubated for 20 mins followed by cinnamaldehyde induction by FLIPR assay; assay type: cell-based
[7] = Ratio of unbound Cmax in rat at 30 mg/kg, po to IC50 for rat TRPA1
Method in brief: (§2)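 Rat oral dose of 30 or 100 mg/kg given as an amorphous suspension. Solid was dissolved in DMSO and precipitated into aqueous MCT, giving a final 15% DMSO/85% MCT. Plasma exposure measured over 0–24 h. The target multiple is unbound Cmax divided by the rat TRPA1 IC50.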

[8] = Oral bioavailability in rat at 1 mg/kg; assay type: ADME, organism-based; settings: in vivo
[9] = AUC (0 to 24 hrs) in rat at 1 mg/kg, po; assay type: ADME, organism-based; design: dose 1 mg/kg, time < 24 hr, route oral; settings: in vivo
Method in brief: (§3)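 Rat oral dose of 1 mg/kg in MCT vehicle (0.5% methylcellulose with 0.2% Tween 80 in water). Parent plasma exposure measured over 0–24 h. The target multiple is unbound Cmax divided by the rat TRPA1 IC50.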

[10] = Ratio of unbound Cmax in rat at 100 mg/kg, po to IC50 for rat TRPA1; method in brief: as §2
[11] = Cmax in rat at 30 mg/kg, po; assay type: ADME, organism-based; design: dose 30 mg/kg, route oral; settings: in vivo; method in brief: as §2
[12] = Permeability across apical to basolateral side in MDCK cells; assay type: ADME, cell-based, Canis lupus familiaris; settings: dog, read-out: permeability
[13] = AUC (0 to 24 hrs) in rat at 100 mg/kg, po; assay type: ADME, organism-based; design: dose 100 mg/kg, time < 24 hr, route oral; settings: in vivo; method in brief: as §2
[14] = Cmax in rat at 100 mg/kg, po; assay type: ADME, organism-based; design: dose 100 mg/kg, route oral; settings: in vivo; method in brief: as §2
[15] = system: Rattus norvegicus; experiment: Half life in rat at 1 mg/kg, iv; assay type: ADME, organism-based; settings: in vivo
[16] = Protein binding in rat plasma; assay type: ADME, cell-free; settings: read-out: PPB (converted)
[17] = system: Rattus norvegicus; experiment: Volume of distribution at steady state in rat at 1 mg/kg, iv; assay type: ADME, organism-based; settings: in vivo
[18] = Protein binding in human plasma; assay type: ADME, cell-free; settings: read-out: PPB (converted)
[19] = target: Transient receptor potential cation channel subfamily V member 1 (Homo sapiens, UniProt Q8NER1); experiment: Inhibition of human TRPV1
[20] = Ratio of unbound Cmax in rat at 1 mg/kg, po to IC50 for rat TRPA1; method in brief: as §3
[21] = target: hERG (KCNH2) (Homo sapiens, UniProt Q12809); experiment: Inhibition of human ERG at 10 uM by patch clamp assay relative to control
Method in brief: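 hERG potassium channel inhibition measured by automated patch clamp at a single concentration of 10 μM.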

[22] = target: Transient receptor potential cation channel subfamily M member 8 (Homo sapiens, UniProt Q7Z2W7); experiment: Inhibition of human TRPM8
[23] = AUC (0 to 24 hrs) in rat at 30 mg/kg, po; assay type: ADME, organism-based; design: dose 30 mg/kg, time < 24 hr, route oral; settings: in vivo; method in brief: as §2
[24] = Cmax in rat at 1 mg/kg, po; assay type: ADME, organism-based; design: dose 1 mg/kg, route oral; settings: in vivo; method in brief: as §3

Chain of Transient receptor potential cation channel subfamily A member 1 (Homo sapiens, UniProt O75762) (O75762 whole entry): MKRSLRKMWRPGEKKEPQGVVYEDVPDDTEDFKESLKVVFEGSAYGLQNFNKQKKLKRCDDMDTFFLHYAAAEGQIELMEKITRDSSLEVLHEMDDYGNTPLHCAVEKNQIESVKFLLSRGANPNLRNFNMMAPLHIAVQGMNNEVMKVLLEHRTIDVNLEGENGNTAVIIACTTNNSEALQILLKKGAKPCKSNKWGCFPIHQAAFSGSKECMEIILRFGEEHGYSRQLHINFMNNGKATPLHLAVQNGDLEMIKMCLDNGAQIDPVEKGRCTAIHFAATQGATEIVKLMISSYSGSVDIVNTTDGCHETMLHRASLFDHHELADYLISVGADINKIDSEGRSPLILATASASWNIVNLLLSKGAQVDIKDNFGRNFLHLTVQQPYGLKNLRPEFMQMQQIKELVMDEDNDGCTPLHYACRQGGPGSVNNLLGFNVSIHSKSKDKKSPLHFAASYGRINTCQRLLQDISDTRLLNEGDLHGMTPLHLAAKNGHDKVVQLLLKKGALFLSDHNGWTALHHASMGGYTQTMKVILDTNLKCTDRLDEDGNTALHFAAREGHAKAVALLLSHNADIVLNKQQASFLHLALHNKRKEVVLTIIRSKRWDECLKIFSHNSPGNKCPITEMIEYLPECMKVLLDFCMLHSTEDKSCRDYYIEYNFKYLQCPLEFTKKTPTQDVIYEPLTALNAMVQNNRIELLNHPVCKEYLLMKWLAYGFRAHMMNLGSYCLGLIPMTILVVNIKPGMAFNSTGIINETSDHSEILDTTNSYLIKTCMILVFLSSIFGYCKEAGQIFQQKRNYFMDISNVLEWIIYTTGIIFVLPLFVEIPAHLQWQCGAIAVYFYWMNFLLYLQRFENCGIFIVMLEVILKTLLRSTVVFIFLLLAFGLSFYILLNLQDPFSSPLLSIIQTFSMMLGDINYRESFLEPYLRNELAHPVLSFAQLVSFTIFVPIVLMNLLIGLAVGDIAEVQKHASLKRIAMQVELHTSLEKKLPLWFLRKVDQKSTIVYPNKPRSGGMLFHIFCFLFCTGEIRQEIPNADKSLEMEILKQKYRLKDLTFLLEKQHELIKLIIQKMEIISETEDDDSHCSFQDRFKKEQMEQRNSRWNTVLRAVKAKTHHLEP
Chain of hERG (KCNH2) (Q12809 whole entry): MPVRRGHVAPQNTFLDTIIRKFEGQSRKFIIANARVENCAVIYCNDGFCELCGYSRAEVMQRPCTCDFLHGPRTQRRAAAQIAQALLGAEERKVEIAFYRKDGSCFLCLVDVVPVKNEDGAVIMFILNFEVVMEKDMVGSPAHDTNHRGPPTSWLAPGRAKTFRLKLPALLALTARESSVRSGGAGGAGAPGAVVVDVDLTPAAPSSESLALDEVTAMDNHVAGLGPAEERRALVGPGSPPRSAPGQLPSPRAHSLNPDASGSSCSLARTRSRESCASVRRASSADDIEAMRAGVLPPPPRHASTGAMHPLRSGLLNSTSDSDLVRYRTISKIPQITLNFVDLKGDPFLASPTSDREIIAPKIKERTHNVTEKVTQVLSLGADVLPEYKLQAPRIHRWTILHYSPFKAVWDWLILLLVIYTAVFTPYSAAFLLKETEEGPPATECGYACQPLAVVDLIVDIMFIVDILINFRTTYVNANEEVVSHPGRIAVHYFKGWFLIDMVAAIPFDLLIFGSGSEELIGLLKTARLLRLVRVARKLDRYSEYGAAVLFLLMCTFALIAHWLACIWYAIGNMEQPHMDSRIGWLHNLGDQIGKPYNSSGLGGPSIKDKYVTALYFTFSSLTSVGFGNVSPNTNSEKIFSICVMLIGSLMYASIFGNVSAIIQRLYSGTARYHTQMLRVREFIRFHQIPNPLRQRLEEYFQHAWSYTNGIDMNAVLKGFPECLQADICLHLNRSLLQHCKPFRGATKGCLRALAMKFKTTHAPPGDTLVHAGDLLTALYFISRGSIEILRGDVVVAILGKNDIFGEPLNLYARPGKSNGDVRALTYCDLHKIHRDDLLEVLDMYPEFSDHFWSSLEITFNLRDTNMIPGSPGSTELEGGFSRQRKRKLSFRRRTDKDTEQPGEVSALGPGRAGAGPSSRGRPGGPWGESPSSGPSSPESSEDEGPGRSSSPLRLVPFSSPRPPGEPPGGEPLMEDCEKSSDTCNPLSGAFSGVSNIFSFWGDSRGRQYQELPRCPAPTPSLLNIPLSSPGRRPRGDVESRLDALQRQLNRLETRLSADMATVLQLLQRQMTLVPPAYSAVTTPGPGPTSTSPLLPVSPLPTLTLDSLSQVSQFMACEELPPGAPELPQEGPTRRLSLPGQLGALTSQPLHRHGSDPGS
Chain of Transient receptor potential cation channel subfamily V member 1 (Q8NER1 whole entry): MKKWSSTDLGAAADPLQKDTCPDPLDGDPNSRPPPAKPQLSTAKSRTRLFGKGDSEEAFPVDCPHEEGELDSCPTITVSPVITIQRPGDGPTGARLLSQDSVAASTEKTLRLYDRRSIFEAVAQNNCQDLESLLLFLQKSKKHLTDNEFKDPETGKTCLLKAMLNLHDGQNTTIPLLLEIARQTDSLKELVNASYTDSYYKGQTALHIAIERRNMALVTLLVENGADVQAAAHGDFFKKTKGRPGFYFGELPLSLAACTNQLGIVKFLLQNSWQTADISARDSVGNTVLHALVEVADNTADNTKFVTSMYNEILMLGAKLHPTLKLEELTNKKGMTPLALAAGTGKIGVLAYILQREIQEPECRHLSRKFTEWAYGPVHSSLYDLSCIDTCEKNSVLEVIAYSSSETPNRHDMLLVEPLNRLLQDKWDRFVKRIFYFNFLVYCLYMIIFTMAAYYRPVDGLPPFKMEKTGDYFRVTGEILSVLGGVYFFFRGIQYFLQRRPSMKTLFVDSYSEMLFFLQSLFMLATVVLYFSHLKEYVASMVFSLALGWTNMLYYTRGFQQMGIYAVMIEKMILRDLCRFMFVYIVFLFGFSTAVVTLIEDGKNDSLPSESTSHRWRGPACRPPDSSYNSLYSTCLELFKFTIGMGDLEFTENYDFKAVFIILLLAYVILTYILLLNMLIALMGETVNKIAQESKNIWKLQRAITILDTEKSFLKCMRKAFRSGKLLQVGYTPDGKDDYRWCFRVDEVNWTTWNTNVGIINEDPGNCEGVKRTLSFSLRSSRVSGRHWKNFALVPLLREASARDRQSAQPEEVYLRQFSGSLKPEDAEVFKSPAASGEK
Chain of Transient receptor potential cation channel subfamily A member 1 (Rattus norvegicus, UniProt Q6RI86) (Q6RI86 whole entry): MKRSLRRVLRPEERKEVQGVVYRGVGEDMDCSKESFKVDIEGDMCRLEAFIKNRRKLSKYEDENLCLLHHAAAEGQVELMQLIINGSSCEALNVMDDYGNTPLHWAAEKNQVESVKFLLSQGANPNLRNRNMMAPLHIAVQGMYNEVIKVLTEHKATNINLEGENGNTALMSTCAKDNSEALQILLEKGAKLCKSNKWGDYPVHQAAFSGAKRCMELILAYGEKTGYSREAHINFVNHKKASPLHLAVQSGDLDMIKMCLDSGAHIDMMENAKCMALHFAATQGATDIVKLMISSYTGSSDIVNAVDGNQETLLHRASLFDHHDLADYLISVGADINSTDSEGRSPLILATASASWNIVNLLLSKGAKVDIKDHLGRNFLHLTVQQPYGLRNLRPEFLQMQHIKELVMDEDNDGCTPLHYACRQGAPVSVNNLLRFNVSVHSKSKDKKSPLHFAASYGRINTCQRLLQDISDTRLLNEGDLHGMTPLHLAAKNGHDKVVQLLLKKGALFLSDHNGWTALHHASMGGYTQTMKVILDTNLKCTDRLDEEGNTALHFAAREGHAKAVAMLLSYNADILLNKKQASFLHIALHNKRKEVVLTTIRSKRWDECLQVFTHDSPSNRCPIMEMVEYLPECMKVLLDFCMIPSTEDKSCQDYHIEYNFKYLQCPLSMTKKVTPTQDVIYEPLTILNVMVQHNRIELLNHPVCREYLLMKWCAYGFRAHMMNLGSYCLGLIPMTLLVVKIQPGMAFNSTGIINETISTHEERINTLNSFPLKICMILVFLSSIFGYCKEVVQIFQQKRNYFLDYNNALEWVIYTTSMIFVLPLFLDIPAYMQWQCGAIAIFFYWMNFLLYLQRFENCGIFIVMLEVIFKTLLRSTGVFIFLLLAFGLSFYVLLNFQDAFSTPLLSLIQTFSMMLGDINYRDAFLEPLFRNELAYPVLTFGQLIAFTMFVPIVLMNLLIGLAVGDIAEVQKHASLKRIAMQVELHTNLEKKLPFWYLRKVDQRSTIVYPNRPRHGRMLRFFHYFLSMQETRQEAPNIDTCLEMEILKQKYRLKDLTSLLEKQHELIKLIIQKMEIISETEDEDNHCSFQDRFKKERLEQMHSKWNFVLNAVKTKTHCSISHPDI

## C[C@H]1CC[C@@H](C(=O)NCc2cc(-c3ccc(C(F)(F)F)nc3)ncn2)N1S(=O)(=O)c1ccc(F)cc1
[1]
  CLhep predicted: 47 mL/min/kg
[2]
  logD: 2.9
[3]
  CLhep predicted: 19 mL/min/kg
[4]
  IC50: 13 nM

## C[C@H]1[C@H](F)C[C@@H](C(=O)NCc2ccnc(-c3cnc(C(F)(F)F)nc3)c2)N1S(=O)(=O)c1ccc(F)cc1
[5]
  solubility kinetic: < 1 µM
[1]
  CLhep predicted: 25 mL/min/kg
[2]
  logD: 3
[3]
  CLhep predicted: 12 mL/min/kg

## C[C@H]1[C@H](F)C[C@@H](C(=O)NCc2cc(-c3cnc(C(F)(F)F)nc3)ncc2Cl)N1S(=O)(=O)c1ccc(F)cc1
[5]
  solubility kinetic: < 1 µM
[1]
  CLhep predicted: 20 mL/min/kg
[3]
  CLhep predicted: 11 mL/min/kg
[4]
  IC50: 5 nM

## C[C@H]1[C@H](F)C[C@@H](C(=O)NCc2cc(-c3cnc(C(F)(F)F)cn3)ncn2)N1S(=O)(=O)c1ccc(F)cc1
[5]
  solubility kinetic: 18 µM (≈ 9.76 µg/mL)
[1]
  CLhep predicted: 18 mL/min/kg
[2]
  logD: 2.3
[3]
  CLhep predicted: 14 mL/min/kg

## C[C@@H]1CC[C@@H](C(=O)NCc2cc(-c3ccc(C(F)(F)F)nc3)ncn2)N1S(=O)(=O)c1ccc(F)cc1
[1]
  CLhep predicted: 30 mL/min/kg
[2]
  logD: 4.3
[3]
  CLhep predicted: 19 mL/min/kg
[4]
  IC50: 239 nM

## O=C(NCc1cc(-c2ccc(C(F)(F)F)nc2)ncn1)[C@@H]1CCN1S(=O)(=O)c1ccc(F)cc1
[1]
  CLhep predicted: 27 mL/min/kg
[2]
  logD: 2.4
[3]
  CLhep predicted: 10 mL/min/kg
[4]
  IC50: 1500 nM

## C[C@H]1[C@H](F)C[C@@H](C(=O)NCc2cc(-c3cnc(C(F)(F)F)nc3)ncc2F)N1S(=O)(=O)c1ccc(F)cc1
[6]
  IC50: 36 nM
[7]
  Ratio: 1.81
[8]
  bioavailability: 12%
[9]
  AUC(0-t) at 24 h: 0.56 µM·h
[5]
  solubility kinetic: < 1 µM
[10]
  Ratio: 1.95
[1]
  CLhep predicted: 17 mL/min/kg
[11]
  Cmax: 2330 nM
[12]
  Papp A→B: 11.2 ×10⁻⁶ cm/s
[13]
  AUC(0-t) at 24 h: 39.6 µM·h
[2]
  logD: 2.6
[14]
  Cmax: 2510 nM
[3]
  CLhep predicted: 10 mL/min/kg
[15]
  t1/2: 7.5 h
[4]
  IC50: 8 nM
[16]
  fraction unbound: 0.028
[17]
  Vdss: 7.5 L/kg
[18]
  fraction unbound: 0.02
[19]
  IC50: > 20000 nM
[20]
  Ratio: 0.02
[21]
  inhibition at 10 µM: 14.3%
[22]
  IC50: > 20000 nM
[23]
  AUC(0-t) at 24 h: 32.8 µM·h
[24]
  Cmax: 30 nM

## C[C@H]1[C@H](F)C[C@@H](C(=O)NCc2cc(-c3cnc(C(F)(F)F)nc3)c(C#N)cn2)N1S(=O)(=O)c1ccc(F)cc1
[5]
  solubility kinetic: 123 µM (≈ 69.7 µg/mL)
[1]
  CLhep predicted: 25 mL/min/kg
[2]
  logD: 2.3
[3]
  CLhep predicted: 17 mL/min/kg
[4]
  IC50: 96 nM

## O=C(NCc1cc(-c2ccc(C(F)(F)F)nc2)ncn1)[C@@H]1CCCN1S(=O)(=O)c1ccc(F)cc1
[1]
  CLhep predicted: 43 mL/min/kg
[2]
  logD: 2.7
[3]
  CLhep predicted: 16 mL/min/kg
[4]
  IC50: 154 nM

## O=C(NCc1cc(-c2ccc(C(F)(F)F)nc2)ncn1)[C@@H]1C[C@@H](F)CN1S(=O)(=O)c1ccc(F)cc1
[1]
  CLhep predicted: 10 mL/min/kg
[2]
  logD: 2.4
[3]
  CLhep predicted: 5 mL/min/kg
[4]
  IC50: 1200 nM

## C[C@H]1[C@H](F)C[C@@H](C(=O)NCc2cc(-c3cnc(C(F)(F)F)nc3)nc(C3CC3)n2)N1S(=O)(=O)c1ccc(F)cc1
[5]
  solubility kinetic: < 1 µM
[1]
  CLhep predicted: 22 mL/min/kg
[2]
  logD: 3.8
[3]
  CLhep predicted: 10 mL/min/kg
[4]
  IC50: 5 nM

## C[C@H]1[C@H](F)C[C@@H](C(=O)NCc2cc(-c3cnc(C(F)(F)F)nc3)ncn2)N1S(=O)(=O)c1ccc(F)cc1
[5]
  solubility kinetic: 53 µM (≈ 28.8 µg/mL)
[1]
  CLhep predicted: 18 mL/min/kg
[2]
  logD: 2.5
[3]
  CLhep predicted: 11 mL/min/kg
[4]
  IC50: 64 nM

## O=C(NCc1cc(-c2ccc(C(F)(F)F)nc2)ncn1)[C@@H]1CCCCN1S(=O)(=O)c1ccc(F)cc1
[1]
  CLhep predicted: 46 mL/min/kg
[2]
  logD: 3.4
[3]
  CLhep predicted: 18 mL/min/kg
[4]
  IC50: 2300 nM

## O=C(NCc1cc(-c2ccc(C(F)(F)F)nc2)ncn1)[C@@H]1C[C@H](F)CN1S(=O)(=O)c1ccc(F)cc1
[1]
  CLhep predicted: 40 mL/min/kg
[2]
  logD: 1.8
[3]
  CLhep predicted: 7 mL/min/kg
[4]
  IC50: 4400 nM

## C[C@H]1[C@H](F)C[C@@H](C(=O)NCc2cc(-c3cnc(C(F)(F)F)nc3)c(F)cn2)N1S(=O)(=O)c1ccc(F)cc1
[5]
  solubility kinetic: 84 µM (≈ 47 µg/mL)
[1]
  CLhep predicted: 18 mL/min/kg
[2]
  logD: 2.6
[3]
  CLhep predicted: 13 mL/min/kg
[4]
  IC50: 33 nM

## C[C@H]1[C@H](F)C[C@@H](C(=O)NCc2cc(-c3ccc(C(F)(F)F)nc3)ncn2)N1S(=O)(=O)c1ccc(F)cc1
[5]
  solubility kinetic: 2 µM (≈ 1.08 µg/mL)
[1]
  CLhep predicted: 19 mL/min/kg
[2]
  logD: 2.7
[3]
  CLhep predicted: 10 mL/min/kg
[4]
  IC50: 179 nM

## C[C@H]1[C@H](F)C[C@@H](C(=O)NCc2c(F)cnc(-c3cnc(C(F)(F)F)nc3)c2F)N1S(=O)(=O)c1ccc(F)cc1
[5]
  solubility kinetic: 8 µM (≈ 4.62 µg/mL)
[1]
  CLhep predicted: 36 mL/min/kg
[2]
  logD: 2.5
[3]
  CLhep predicted: 14 mL/min/kg
[4]
  IC50: 328 nM

## C[C@H]1[C@H](F)C[C@@H](C(=O)NCc2cc(-c3cnc(C(F)(F)F)nc3)ccn2)N1S(=O)(=O)c1ccc(F)cc1
[5]
  solubility kinetic: 132 µM (≈ 71.5 µg/mL)
[1]
  CLhep predicted: 18 mL/min/kg
[2]
  logD: 3.3
[3]
  CLhep predicted: 16 mL/min/kg

## C[C@H]1[C@H](F)C[C@@H](C(=O)NCc2cc(-c3cnc(C(F)(F)F)nc3)c(Cl)cn2)N1S(=O)(=O)c1ccc(F)cc1
[5]
  solubility kinetic: 8 µM (≈ 4.61 µg/mL)
[1]
  CLhep predicted: 21 mL/min/kg
[2]
  logD: 2.5
[3]
  CLhep predicted: 15 mL/min/kg
[4]
  IC50: 13 nM

## C[C@H]1[C@H](F)C[C@@H](C(=O)NCc2cc(-c3cnc(C(F)(F)F)nc3)ncc2C#N)N1S(=O)(=O)c1ccc(F)cc1
[5]
  solubility kinetic: 14 µM (≈ 7.93 µg/mL)
[1]
  CLhep predicted: 16 mL/min/kg
[3]
  CLhep predicted: 9 mL/min/kg
[4]
  IC50: 10 nM
